Most compounds without a hit are left out; they make up all but 1.8% or so of the library.
eLon inh = inhibitors of E. coli Lon protease, primary screen, biochemical, fluorescence polarization; P0A9M0; purified E. coli Lon protease; inhibition, % at 7.94 µM; actives 0.42% (n = 360,000); AID 602123, 2011; in the data active = inhibition above about 13%, passing the limit was not always enough
Target sequence (P0A9M0 whole entry, looked up): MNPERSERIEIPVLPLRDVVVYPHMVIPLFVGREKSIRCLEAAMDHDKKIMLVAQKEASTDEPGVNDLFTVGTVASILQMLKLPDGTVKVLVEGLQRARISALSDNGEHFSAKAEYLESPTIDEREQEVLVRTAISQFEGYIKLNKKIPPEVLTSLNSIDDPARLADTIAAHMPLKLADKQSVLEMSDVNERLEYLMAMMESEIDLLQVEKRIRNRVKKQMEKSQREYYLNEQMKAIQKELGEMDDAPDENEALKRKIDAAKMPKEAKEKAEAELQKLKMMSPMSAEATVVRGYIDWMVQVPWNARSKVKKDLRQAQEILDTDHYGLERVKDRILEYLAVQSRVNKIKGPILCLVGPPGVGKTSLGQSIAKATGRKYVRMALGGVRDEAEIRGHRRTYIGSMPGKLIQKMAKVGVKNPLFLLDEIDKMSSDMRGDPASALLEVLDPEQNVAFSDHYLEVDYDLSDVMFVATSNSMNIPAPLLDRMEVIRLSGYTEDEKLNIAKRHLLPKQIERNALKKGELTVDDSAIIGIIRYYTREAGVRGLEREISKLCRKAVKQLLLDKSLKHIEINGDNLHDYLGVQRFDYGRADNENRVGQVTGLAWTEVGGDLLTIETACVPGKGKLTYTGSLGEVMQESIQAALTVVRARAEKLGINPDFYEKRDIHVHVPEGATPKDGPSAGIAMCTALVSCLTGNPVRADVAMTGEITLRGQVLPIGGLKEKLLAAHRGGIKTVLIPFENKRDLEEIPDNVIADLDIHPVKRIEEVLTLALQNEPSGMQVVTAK
MT1-MMP act inh = blockers of MT1-MMP proenzyme processing, primary screen, HT1080 RFP-PRO-GFP cells, GFP/RFP fluorescence; Matrix metalloproteinase-14 (Homo sapiens), P50281; GFP/RFP ratio fluorescence, overnight; percent of plate control window, DMSO zero; GFP/RFP ratio change, % at 20 µM; actives 0.061% (n = 360,000); AID 651647, 2012;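 active = GFP/RFP ratio change of at least 30% with cell ATP level not reduced by more than half and red fluorescence within 50% of control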
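Assay system: HT1080 cells carrying an RFP-PRO-GFP reporter | Dosing: Single dose of 20 µM compound, 1% DMSO final | Incubation: Cells overnight before dosing, compound overnight, 37 °C, 5% CO2 | Evaluation: GFP/RFP fluorescence ratio | Control set: DMSO and RFP-L50D-GFP cell wells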
iPSC survival up = enhancers of single-cell hiPSC survival, primary screen, ATPlite luminescence; AID 602274, 2012; 100% = ROCK inhibitor wells, 0% = DMSO; survival enhancement, % at 20 µM; actives 0.044% (n = 360,000); in the data active = survival enhancement above about 18%;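 also: cells exposed to compounds for 16 hours before the ATP read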
SKN-1 block = suppressors of acrylamide-induced Pgst-4::GFP reporter in worms, primary screen, SKN-1 inhibitor project, whole organism, uHTS, GFP/RFP fluorescence ratio, strain VP596; inhibition, % at 21.8 µM; actives 0.49% (n = 360,000); C. elegans VP596 Pgst-4::GFP/RFP ratio, 24 h;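 active = interference check ratio from 0.5 to 1.5 plus GFP to RFP signal ratio inhibition reaching or exceeding a fixed threshold, cut at about 30% in these data, passing the limit was not always enough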
Tb MetRS inh = T. brucei MetRS inhibitors, primary screen, biochemical, luminescence. inhibition, % at 11.9 µM. purified T. brucei MetRS, ATP depletion, Kinase-Glo luminescence. methionyl-tRNA synthetase (Trypanosoma brucei brucei). actives 0.4% (n = 360,000);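 active = inhibition above a per-plate cutoff of the control wells' mean inhibition plus 3 SD, cut at about 5.5% in these data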
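assay system = parasite MetRS enzyme | timing = 15 min preincubation, 2 h reaction, all 25 °C | evaluation = percent inhibition relative to median high and low control wells | medium = HEPES buffer containing pyrophosphatase, BSA, spermine, DTT | compound = single dose, 11.9 µM final nominal, 0.9% final DMSO | detection = Kinase-Glo luminescence, ATP depletion format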
PREPL inhibitor = PREPL enzyme inhibitors, primary screen, biochemical, fluorescence polarization; Prolyl endopeptidase-like (Homo sapiens), Q4J6C6; recombinant PREPL, fluorescence polarization activity-based probe; inhibition, % at 5.96 µM; actives 0.68% (n = 320,000); in the data active = inhibition above about 43%
Tb MetRS conf = T. brucei MetRS inhibitors, confirmation, biochemical, luminescence. T. brucei MetRS enzyme, luminescence (ATP depletion). actives 93% (n = 1,400). inhibition, % at 11.9 µM. shares compounds with Tb MetRS inh; in the data active = inhibition above about 7%
Jurkat tox = Jurkat T cell cytotoxicity, cytotoxicity control for T. brucei MetRS inhibitor project, luminescence, high throughput; shares compounds with Tb MetRS inh; Jurkat cells viability, ATP luminescence; inhibition, % at 8.3 µM; actives 12% (n = 1,400); in the data active = inhibition above about 15%
TbMetRS FP orth = T. brucei MetRS inhibitors, orthogonal assay for T. brucei MetRS inhibitor project, biochemical, fluorescence polarization; shares compounds with Tb MetRS inh; purified T. brucei MetRS; inhibition, % at 11.9 µM; actives 44% (n = 1,400); in the data active = inhibition above about 17%
Of the large screens only hits and unclear results are named; the others gave an inactive call (follow-up assays come after a bar, where shown).

Clc1ccc2c(NCc3ccccc3)ccnc2c1	Tb MetRS inh 7.9 | Tb MetRS conf 20 | Jurkat tox 19 | TbMetRS FP orth inactive
CC(=O)Nc1ccc(S(=O)(=O)N2CCC(Oc3ccc(-n4cnnn4)cc3)CC2)cc1	Tb MetRS inh 6.0 | Tb MetRS conf 15 | Jurkat tox inactive | TbMetRS FP orth inactive
CCOC(=O)C(CC)Sc1ccc2nnc(-c3cccnc3)n2n1 (centres undefined)	none
Cc1ccc(NS(=O)(=O)c2c(C)[nH]c(C)c2C(=O)N2CCCCC2)cc1Cl	Tb MetRS inh 22 | Tb MetRS conf 32 | Jurkat tox inactive | TbMetRS FP orth inactive
O=C(Cc1ccccc1)N/N=C/C=C/c1ccccc1[N+](=O)[O-]	Tb MetRS inh 7.0 | Tb MetRS conf 10.9 | Jurkat tox inactive | TbMetRS FP orth inactive
CN(C)CCCN1C(=O)c2cc3ccccc3cc2C1=O	none
CCc1ccc(C2C(=O)c3ccccc3C2=O)cc1	Tb MetRS inh 6.3 | Tb MetRS conf inactive | Jurkat tox inactive | TbMetRS FP orth inactive
O=C(CSc1ccc2ccccc2c1)Nc1nc2ccccc2[nH]1	Tb MetRS inh 21 | Tb MetRS conf 29 | Jurkat tox inactive | TbMetRS FP orth inactive
O=c1[nH]c(-c2ccccc2F)nc2c1sc(=S)n2Cc1ccccc1	none
CCOC(=O)C1(C)CCCN(C(=O)c2cccc(OC(F)(F)F)c2)C1 (centres undefined)	none (no result: PREPL inhibitor)
CCOc1ccc(NC(=S)N2CCC(c3ccc(C)cc3)C2)cc1 (centres undefined)	none
COc1ccc(C)cc1NC(=O)c1sc2ncnc(N3CCN(c4ccccn4)CC3)c2c1C	none
CCOC(=O)c1sc(NC(=O)Nc2ccccc2)cc1C	Tb MetRS inh 11 | Tb MetRS conf 28 | Jurkat tox inactive | TbMetRS FP orth 36
O=C(NNC(=O)c1cc(-c2ccc(Cl)c(Cl)c2)nc2ccccc12)Nc1ccccc1	Tb MetRS inh 45 | Tb MetRS conf 94 | Jurkat tox inactive | TbMetRS FP orth 81
O=C(NCc1ccc2c(c1)OCO2)OCc1ccccc1	none (no result: eLon inh, iPSC survival up, PREPL inhibitor)
Brc1ccc(-c2noc(COc3ccc4c(c3)CCC4)n2)o1	none
CC(=O)c1ccc(N2CCN(C(=O)CCCn3c(=O)[nH]c4ccsc4c3=O)CC2)cc1	Tb MetRS inh 7.3 | Tb MetRS conf 17 | Jurkat tox inactive | TbMetRS FP orth inactive
N#C/C(=C\C=C\c1ccccc1[N+](=O)[O-])C(=O)NCc1ccccc1	Tb MetRS inh 12.8 | Tb MetRS conf 30.2 | Jurkat tox 77.4 | TbMetRS FP orth inactive
CCCS(=O)(=O)c1nnnn1-c1cccc(OC)c1	none
CSc1ccc(/C=C/C(=O)OCC(=O)NC2CCS(=O)(=O)C2)cc1 (centres undefined)	none
O=C(C1CC(=O)N(c2ccc(F)cc2)C1)N1CCCCC1 (centres undefined)	none
O=[N+]([O-])c1[nH]cnc1/C=C/c1ccccc1	Tb MetRS inh 5.6 | Tb MetRS conf 10 | Jurkat tox inactive | TbMetRS FP orth inactive
Cc1cc(Cl)ccc1OCCCC(=O)NNC(=O)c1ccccc1O	Tb MetRS inh 6.0 | Tb MetRS conf 25 | Jurkat tox inactive | TbMetRS FP orth 22
Cn1c(COc2ccc(Cl)cc2Cl)nnc1SCC(=O)NCC1CCCO1 (centres undefined)	Tb MetRS inh 6.0 | Tb MetRS conf 17 | Jurkat tox inactive | TbMetRS FP orth inactive
O=C(CN1CCN(Cc2ccc3c(c2)OCO3)CC1)c1c[nH]c2ccccc12	Tb MetRS inh 14 | Tb MetRS conf 27 | Jurkat tox inactive | TbMetRS FP orth inactive
COc1ccc(CN=C2Nc3ccccc3CS2)cc1	Tb MetRS inh 7.7 | Tb MetRS conf 25 | Jurkat tox inactive | TbMetRS FP orth inactive
CC(C(=O)N1CCc2ccccc21)N1CCN(Cc2ccc(Cl)cc2)CC1 (centres undefined)	none
Cc1nc2ccccc2n(CC(=O)Nc2cc(Cl)cc(Cl)c2)c1=O	Tb MetRS inh 5.8 | Tb MetRS conf 11 | Jurkat tox inactive | TbMetRS FP orth inactive
CCN1CCN(S(=O)(=O)c2ccc(OC)cc2)CC1	none
S=C(N/N=C/c1cccc2ccccc12)Nc1cccc(Cl)c1	Tb MetRS inh 5.8 | Tb MetRS conf inactive | Jurkat tox inactive | TbMetRS FP orth inactive
O=C(C[C@@H]1CC[C@H](NC(=O)Cc2ccccn2)[C@@H](CO)O1)NCCc1ccccc1	none (no result: eLon inh, iPSC survival up, PREPL inhibitor)
O=C(NCc1cccc(Cl)c1)c1ccc2c(c1)SC1=NS(=O)(=O)CCN12	Tb MetRS inh 6.1 | Tb MetRS conf 15.0 | Jurkat tox inactive | TbMetRS FP orth inactive
Cc1ccc(Nc2nc(C)c(CCC(C)C)c(=O)[nH]2)cc1	none
CC(=NNc1nc2ccccc2s1)c1ncccn1	none (no result: PREPL inhibitor)
OCCNc1nc(Nc2ccccc2)nc2ccccc12	Tb MetRS inh 11 | Tb MetRS conf 31 | Jurkat tox inactive | TbMetRS FP orth inactive
C=CCNc1ncnc2c1[nH]c1ccccc12	Tb MetRS inh 20.6 | Tb MetRS conf 35.3 | Jurkat tox inactive | TbMetRS FP orth inactive
CC(=O)c1cccc(S(=O)(=O)N2CCC(c3nc4ccccc4[nH]3)CC2)c1	none
O=C(CNC(=O)c1ccc(Br)cc1)N/N=C/c1ccc[nH]1	Tb MetRS inh 23 | Tb MetRS conf 47 | Jurkat tox inactive | TbMetRS FP orth 22
Cc1ncc([N+](=O)[O-])n1CC(=O)Nc1ccc(Br)cc1	Tb MetRS inh 6.1 (no result: MT1-MMP act inh) | Tb MetRS conf 13.8 | Jurkat tox inactive | TbMetRS FP orth inactive
CC(=O)N1CCOc2ccc(S(=O)(=O)Nc3ccc(C)cn3)cc21	none
O=C(c1cnccn1)N1CCc2c([nH]c3ccccc23)C1c1cccc(Cl)c1 (centres undefined)	Tb MetRS inh 7.0 | Tb MetRS conf 10 | Jurkat tox inactive | TbMetRS FP orth inactive

Source: PubChem (several laboratories)
